According to ChEMBL document CHEMBL4118021, “Studies of TAK1-centered polypharmacology with novel covalent TAK1 inhibitors” (Bioorg Med Chem, 2017):
Calls of active or inactive are those of the source. The calls are words filed in the database; no cut-off is given here.

How the values were obtained:
[1] = tested on: BaF3; experiment: Antiproliferative activity against mouse BA/F3 cells harboring KRAS G12D mutant after 72 hrs by CellTiter-Glo assay; type: functional, cell-based; conditions: BaF3, 72 h
[2] = tested on: BaF3; experiment: Antiproliferative activity against mouse BA/F3 cells harboring NRAS G12D mutant after 72 hrs by CellTiter-Glo assay; type: functional, cell-based; conditions: BaF3, 72 h
Method in brief: (§1)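 Ba/F3 parental or RAS-transformed cells were seeded at 1000 viable cells/well, without or with IL-3 as the line states, at 37 °C and 5% CO2. After 4 h, nine four-fold serial dilutions were added in triplicate (final 0.5–30,000 nM, 0.3% DMSO). DMSO wells served as 100% viability.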

[3] = tested on: BaF3; experiment: Antiproliferative activity against mouse BA/F3 cells harboring NRAS G12D mutant after 72 hrs in presence of IL-3 by CellTiter-Glo assay; type: functional, cell-based; conditions: BaF3, 72 h; method in brief: as §1
[4] = target: T1, Mitogen-activated protein kinase kinase kinase 7 (Homo sapiens, UniProt O43318); experiment: Inhibition of TAK1 (unknown origin) by LanthaScreen assay
T1 sequence (O43318 whole entry): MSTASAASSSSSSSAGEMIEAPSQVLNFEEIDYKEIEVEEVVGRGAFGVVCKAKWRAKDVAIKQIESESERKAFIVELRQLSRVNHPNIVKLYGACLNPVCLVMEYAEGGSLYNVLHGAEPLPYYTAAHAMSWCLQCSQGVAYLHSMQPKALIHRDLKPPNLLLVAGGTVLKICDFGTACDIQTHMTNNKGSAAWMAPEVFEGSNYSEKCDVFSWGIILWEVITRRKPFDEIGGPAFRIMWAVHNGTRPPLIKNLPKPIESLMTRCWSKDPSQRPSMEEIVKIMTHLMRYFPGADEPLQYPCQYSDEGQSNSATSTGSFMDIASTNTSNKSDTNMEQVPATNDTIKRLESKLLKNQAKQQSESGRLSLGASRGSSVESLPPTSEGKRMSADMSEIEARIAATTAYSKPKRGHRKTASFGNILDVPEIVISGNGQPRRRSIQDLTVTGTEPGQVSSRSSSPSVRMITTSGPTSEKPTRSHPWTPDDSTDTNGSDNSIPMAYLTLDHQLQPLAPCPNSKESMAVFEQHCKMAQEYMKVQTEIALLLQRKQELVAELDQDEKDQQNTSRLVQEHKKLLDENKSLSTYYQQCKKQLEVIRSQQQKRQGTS

[5] = tested on: BaF3; experiment: Antiproliferative activity against mouse BA/F3 cells harboring KRAS G12D mutant after 72 hrs in presence of IL-3 by CellTiter-Glo assay; type: functional, cell-based; conditions: BaF3, 72 h
[6] = tested on: BaF3; experiment: Antiproliferative activity against mouse BA/F3 cells after 72 hrs by CellTiter-Glo assay; type: cell-based; conditions: BaF3, 72 h
[7] = target: T2, Mitogen-activated protein kinase kinase kinase 7 (Homo sapiens) (UniProt O43318); experiment: Inhibition of biotin-labeled N-(2-(2-(2-(2-(4-(4-((4-((2-Acrylamidophenyl)amino)-5-chloropyrimidin-2-yl)amino)phenyl)piperazin-1-yl)ethoxy)ethoxy)ethoxy)ethyl)-5-((3aS,4S,6aR)-2-oxohexahydro-1H-thieno[3,4-d]imidazol-4-yl)pentanamide probe binding to TAK1 in human NCI-H358 cells at 10 uM after 6 hrs by immunoblot based competitive pull down assay; type: cell-based
T2 sequence (whole entry): T1 sequence (O43318 whole entry)
Method in brief: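 H358 cells given 1 or 10 μM compound for 6 h, medium removed, cells rinsed twice with cold PBS and lysed in MPER buffer. Lysates incubated overnight at 4 °C with 1 μM biotinylated covalent probe, captured on streptavidin beads, and TAK1 recovery assessed by immunoblotting with anti-TAK1 antibody.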

[8] = tested on: SW-620; experiment: Antiproliferative activity against human SW620 cells harboring KRAS G12V mutant after 72 hrs by CellTiter-Glo assay; type: functional, cell-based; conditions: SW-620, 72 h
[9] = Antiproliferative activity against human SW156 cells harboring wild type KRAS after 72 hrs by CellTiter-Glo assay; type: functional, cell-based
[10] = tested on: SK-CO-1; experiment: Antiproliferative activity against human SKCO1 cells harboring KRAS G12V mutant after 72 hrs by CellTiter-Glo assay; type: functional, cell-based; conditions: SK-CO-1, 72 h
[11] = tested on: PANC-1; experiment: Antiproliferative activity against human PANC1 cells harboring KRAS G12D mutant after 72 hrs by CellTiter-Glo assay; type: functional, cell-based; conditions: PANC-1, 72 h
[12] = Antiproliferative activity against human URMC6 cells harboring wild type KRAS after 72 hrs by CellTiter-Glo assay; type: functional, cell-based
[13] = tested on: ASPC1; experiment: Antiproliferative activity against human AsPC1 cells harboring KRAS G12D mutant after 72 hrs by CellTiter-Glo assay; type: functional, cell-based; conditions: ASPC1, 72 h
[14] = tested on: MOLM-14; experiment: Antiproliferative activity against human MOLM14 cells harboring FLT3-ITD mutant at […] to […] nM after 72 hrs by CellTiter-Glo assay; type: functional, cell-based
[15] = tested on: NALM-6; experiment: Antiproliferative activity against human NALM6 cells harboring NARS A146T mutant at […] to […] nM after 72 hrs by CellTiter-Glo assay; type: functional, cell-based
[16] = tested on: U-937; experiment: Antiproliferative activity against human U937 cells at […] to […] nM after 72 hrs by CellTiter-Glo assay; type: functional, cell-based
[17] = tested on: HEL; experiment: Antiproliferative activity against human HEL cells at […] to […] nM after 72 hrs by CellTiter-Glo assay; type: functional, cell-based
[18] = tested on: NCI-H23; experiment: Antiproliferative activity against human NCI-H23 cells harboring KRAS G12C mutant after 72 hrs by CellTiter-Glo assay; type: functional, cell-based
Method in brief: (§2)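 NCI-H23 or NCI-H358 cells seeded at 2000 cells/well and grown 48 h before drug. Varying doses were added and cells incubated 72 h. Viability was read as CellTiter-Glo luminescence, and growth-inhibition IC50 was calculated from dose-response curves.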

[19] = tested on: NCI-H358; experiment: Antiproliferative activity against human NCI-H358 cells harboring KRAS G12C mutant after 72 hrs by CellTiter-Glo assay; type: functional, cell-based; method in brief: as §2

Structure (SMILES)	IC50 [1]	IC50 [2]	IC50 [4]	IC50 [5]	IC50 [6]	inhibition [7]	other results
C=CC(=O)Nc1ccccc1Oc1nc(Nc2cnn(C)c2)ncc1Cl	308 nM	179 nM	7.3 nM	859 nM	2940 nM		IC50 [3]: 1020 nM
CCC(=O)Nc1ccccc1Nc1nc(Nc2ccc(N3CCN(C)CC3)cc2)ncc1Cl			1630 nM	9 nM		inactive	IC50 [8]: 247 nM; IC50 [9]: 363 nM; IC50 [10]: 54 nM; IC50 [11]: 426 nM; IC50 [12]: 263 nM; IC50 [13]: 73 nM
C=CC(=O)Oc1ccccc1Nc1nc(Nc2ccc(N3CCN(C)CC3)cc2)ncc1Cl	44 nM		3.3 nM	555 nM	234 nM		
C=CC(=O)Nc1ccccc1Oc1nc(Nc2cnn(C(F)F)c2)ncc1Cl	67 nM	92 nM	7 nM	414 nM	539 nM	Active	Activity [14]: Active; Activity [15]: inactive; Activity [16]: Active; IC50 [3]: 277 nM; Activity [17]: inactive
C=CC(=O)Nc1ccccc1Oc1ccnc(Nc2ccc(N3CCN(C)CC3)cc2)n1			950 nM	1400 nM	1930 nM		
CC(C)Nc1cc(-c2c[nH]c(C(=O)N[C@H](CO)c3cccc(Cl)c3)c2)c(Cl)cn1 [ULIXERTINIB]	468 nM			8610 nM	2230 nM		IC50 [8]: 499 nM; IC50 [9]: 1240 nM; IC50 [10]: 356 nM; IC50 ([18]; NCI-H23, 72 h): 1000 nM; IC50 [13]: 849 nM
C=CC(=O)Nc1ccccc1Sc1nc(Nc2ccc(N3CCN(C)CC3)cc2)ncc1Cl	962 nM		83 nM	763 nM	838 nM		
C=CC(=O)Oc1ccccc1Nc1nc(Nc2cccc(N3CCOCC3)c2)ncc1Cl			3.2 nM	839 nM		Active	
C=CC(=O)Nc1ccccc1-n1ccc2cnc(Nc3ccc(N4CCN(C)CC4)cc3)nc21	905 nM	2040 nM	3010 nM		3270 nM		
CN1CCN(c2ccc(Nc3ncc(Cl)c(Nc4ccccc4NC(=O)CCl)n3)cc2)CC1	31 nM	10 nM	25 nM	376 nM	206 nM	Active	Activity [14]: Active; Activity [15]: inactive; Activity [16]: Active; IC50 [3]: 178 nM; Activity [19]: Active; Activity [17]: inactive; Activity [18]: Active
C=CC(=O)Oc1ccccc1Nc1nc(Nc2cccc(N3CCN(C(C)=O)CC3)c2)ncc1Cl	280 nM		1.7 nM	460 nM			
C=CC(=O)Nc1ccccc1Oc1nc(Nc2ccc(N3CCN(C)CC3)cc2)ncc1OC	57 nM		75 nM	310 nM	476 nM		
